Assays:
[1] = test system: K562; assay: Antiproliferative activity against human K562 cells at 10 uM after 48 hrs by trypan blue assay; format: functional; conditions: K562, 48 h, read-out: GI
[2] = test system: K562; assay: Growth inhibition of human K562 cells after 48 hrs by trypan blue assay; format: functional, cell-based; conditions: K562, 48 h
[3] = test system: CCRF-CEM; assay: Growth inhibition of human CCRF-CEM cells after 48 hrs by SRB assay; format: functional
Outline: (§1)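 NCI DTP panel cells grown in RPMI 1640 with 5% FBS and 2 mM L-glutamine, preincubated 24 h, then given five concentrations (10-fold or ½-log dilutions from DMSO stock) for 48 h at 37 °C. Cells fixed with TCA, stained with SRB, absorbance read at 515 nm, with time-zero plates as reference.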

[4] = test system: HL-60; assay: Growth inhibition of human HL60 cells after 48 hrs by SRB assay; format: functional; conditions: HL-60, 48 h; outline: as §1
[5] = test system: K562; assay: Growth inhibition of human K562 cells after 48 hrs by SRB assay; format: functional; conditions: K562, 48 h; outline: as §1
[6] = test system: MOLT-4; assay: Growth inhibition of human MOLT4 cells after 48 hrs by SRB assay; format: functional; conditions: MOLT-4, 48 h; outline: as §1
[7] = test system: RPMI-8226; assay: Growth inhibition of human RPMI8226 cells after 48 hrs by SRB assay; format: functional; conditions: RPMI-8226, 48 h; outline: as §1
[8] = test system: A549; assay: Growth inhibition of human A549 cells after 48 hrs by SRB assay; format: functional; conditions: A549, 48 h; outline: as §1
[9] = test system: EKVX; assay: Growth inhibition of human EKVX cells after 48 hrs by SRB assay; format: functional; outline: as §1
[10] = test system: HOP-62; assay: Growth inhibition of human HOP62 cells after 48 hrs by SRB assay; format: functional; conditions: HOP-62, 48 h; outline: as §1
[11] = test system: HOP-92; assay: Growth inhibition of human HOP92 cells after 48 hrs by SRB assay; format: functional; conditions: HOP-92, 48 h; outline: as §1
[12] = test system: NCI-H226; assay: Growth inhibition of human NCI-H226 cells after 48 hrs by SRB assay; format: functional; conditions: NCI-H226, 48 h; outline: as §1
[13] = test system: NCI-H23; assay: Growth inhibition of human NCI-H23 cells after 48 hrs by SRB assay; format: functional; conditions: NCI-H23, 48 h; outline: as §1
[14] = test system: NCI-H460; assay: Growth inhibition of human NCI-H460 cells after 48 hrs by SRB assay; format: functional; conditions: NCI-H460, 48 h; outline: as §1
[15] = test system: NCI-H522; assay: Growth inhibition of human NCI-H522 cells after 48 hrs by SRB assay; format: functional; conditions: NCI-H522, 48 h; outline: as §1
[16] = test system: COLO 205; assay: Growth inhibition of human COLO205 cells after 48 hrs by SRB assay; format: functional; conditions: COLO 205, 48 h; outline: as §1
[17] = test system: HCC 2998; assay: Growth inhibition of human HCC2998 cells after 48 hrs by SRB assay; format: functional; conditions: HCC 2998, 48 h; outline: as §1
[18] = test system: HCT-116; assay: Growth inhibition of human HCT116 cells after 48 hrs by SRB assay; format: functional; conditions: HCT-116, 48 h; outline: as §1
[19] = test system: HCT-15; assay: Growth inhibition of human HCT15 cells after 48 hrs by SRB assay; format: functional; conditions: HCT-15, 48 h; outline: as §1
[20] = test system: HT-29; assay: Growth inhibition of human HT-29 cells after 48 hrs by SRB assay; format: functional; conditions: HT-29, 48 h; outline: as §1
[21] = test system: KM12; assay: Growth inhibition of human KM12 cells after 48 hrs by SRB assay; format: functional; conditions: KM12, 48 h; outline: as §1
[22] = test system: SW-620; assay: Growth inhibition of human SW620 cells after 48 hrs by SRB assay; format: functional; conditions: SW-620, 48 h
Outline: (§2)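 Run by the NCI Developmental Therapeutics Program: cells in RPMI 1640 with 5% FBS and 2 mM L-glutamine, plated at 5000–40,000 cells/well and grown 24 h before dosing. Drug (DMSO stock) given at five concentrations for 48 h at 37 °C, 5% CO2. Adherent cells fixed with cold TCA, stained with 0.4% SRB and read at 515 nm. GI50, TGI and LC50 taken from the time-zero, control and treated absorbances.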

[23] = test system: SF-268; assay: Growth inhibition of human SF268 cells after 48 hrs by SRB assay; format: functional; conditions: SF-268, 48 h; outline: as §1
[24] = test system: SF-295; assay: Growth inhibition of human SF295 cells after 48 hrs by SRB assay; format: functional; conditions: SF-295, 48 h; outline: as §1
[25] = test system: SF-539; assay: Growth inhibition of human SF539 cells after 48 hrs by SRB assay; format: functional; conditions: SF-539, 48 h; outline: as §1
[26] = test system: SNB-19; assay: Growth inhibition of human SNB19 cells after 48 hrs by SRB assay; format: functional; conditions: SNB-19, 48 h; outline: as §2
[27] = test system: SNB-75; assay: Growth inhibition of human SNB75 cells after 48 hrs by SRB assay; format: functional; conditions: SNB-75, 48 h; outline: as §2
[28] = test system: U-251; assay: Growth inhibition of human U251 cells after 48 hrs by SRB assay; format: functional; conditions: U-251, 48 h; outline: as §2
[29] = test system: LOX IMVI; assay: Growth inhibition of human LOXIMVI cells after 48 hrs by SRB assay; format: functional; outline: as §1
[30] = test system: M14; assay: Growth inhibition of human M14 cells after 48 hrs by SRB assay; format: functional; conditions: M14, 48 h; outline: as §1
[31] = test system: MDA-MB-435; assay: Growth inhibition of human MDA-MB-435 cells after 48 hrs by SRB assay; format: functional; conditions: MDA-MB-435, 48 h; outline: as §1
[32] = test system: SK-MEL-2; assay: Growth inhibition of human SK-MEL-2 cells after 48 hrs by SRB assay; format: functional; conditions: SK-MEL-2, 48 h; outline: as §2
[33] = test system: SK-MEL-5; assay: Growth inhibition of human SK-MEL-5 cells after 48 hrs by SRB assay; format: functional; conditions: SK-MEL-5, 48 h; outline: as §2
[34] = test system: UACC-257; assay: Growth inhibition of human UACC257 cells after 48 hrs by SRB assay; format: functional; conditions: UACC-257, 48 h; outline: as §2
[35] = test system: UACC-62; assay: Growth inhibition of human UACC62 cells after 48 hrs by SRB assay; format: functional; conditions: UACC-62, 48 h; outline: as §2
[36] = test system: IGROV-1; assay: Growth inhibition of human IGROV1 cells after 48 hrs by SRB assay; format: functional; conditions: IGROV-1, 48 h; outline: as §1
[37] = test system: OVCAR-3; assay: Growth inhibition of human OVCAR3 cells after 48 hrs by SRB assay; format: functional; conditions: OVCAR-3, 48 h; outline: as §1
[38] = test system: OVCAR-4; assay: Growth inhibition of human OVCAR4 cells after 48 hrs by SRB assay; format: functional; conditions: OVCAR-4, 48 h; outline: as §1
[39] = test system: OVCAR-5; assay: Growth inhibition of human OVCAR5 cells after 48 hrs by SRB assay; format: functional; conditions: OVCAR-5, 48 h; outline: as §1
[40] = test system: NCI/ADR-RES; assay: Growth inhibition of human NCI/ADR-RES cells after 48 hrs by SRB assay; format: functional; outline: as §1
[41] = test system: SK-OV-3; assay: Growth inhibition of human SKOV3 cells after 48 hrs by SRB assay; format: functional; conditions: SK-OV-3, 48 h; outline: as §2
[42] = test system: 786-0; assay: Growth inhibition of human 786-0 cells after 48 hrs by SRB assay; format: functional; conditions: 786-0, 48 h; outline: as §1
[43] = test system: A498; assay: Growth inhibition of human A498 cells after 48 hrs by SRB assay; format: functional; conditions: A498, 48 h; outline: as §1
[44] = test system: ACHN; assay: Growth inhibition of human ACHN cells after 48 hrs by SRB assay; format: functional; outline: as §1
[45] = test system: CAKI-1; assay: Growth inhibition of human Caki1 cells after 48 hrs by SRB assay; format: functional; conditions: CAKI-1, 48 h; outline: as §1
[46] = test system: RXF 393; assay: Growth inhibition of human RXF393 cells after 48 hrs by SRB assay; format: functional; conditions: RXF 393, 48 h; outline: as §1
[47] = test system: SN12C; assay: Growth inhibition of human SN12C cells after 48 hrs by SRB assay; format: functional; outline: as §2
[48] = test system: TK-10; assay: Growth inhibition of human TK10 cells after 48 hrs by SRB assay; format: functional; conditions: TK-10, 48 h; outline: as §2
[49] = test system: UO-31; assay: Growth inhibition of human UO31 cells after 48 hrs by SRB assay; format: functional; conditions: UO-31, 48 h; outline: as §2
[50] = test system: PC-3; assay: Growth inhibition of human PC3 cells after 48 hrs by SRB assay; format: functional; conditions: PC-3, 48 h; outline: as §1
[51] = test system: DU-145; assay: Growth inhibition of human DU145 cells after 48 hrs by SRB assay; format: functional; conditions: DU-145, 48 h; outline: as §1
[52] = test system: MCF7; assay: Growth inhibition of human MCF7 cells after 48 hrs by SRB assay; format: functional; conditions: MCF7, 48 h; outline: as §1
[53] = test system: MDA-MB-231; assay: Growth inhibition of human MDA-MB-231 cells after 48 hrs by SRB assay; format: functional; conditions: MDA-MB-231, 48 h; outline: as §1
[54] = Growth inhibition of human Hs 578T cells after 48 hrs by SRB assay; format: functional; outline: as §1
[55] = test system: BT-549; assay: Growth inhibition of human BT549 cells after 48 hrs by SRB assay; format: functional; conditions: BT-549, 48 h; outline: as §1
[56] = test system: T47D; assay: Growth inhibition of human T47D cells after 48 hrs by SRB assay; format: functional; outline: as §2
[57] = test system: MDA-MB-468; assay: Growth inhibition of human MDA-MB-468 cells after 48 hrs by SRB assay; format: functional; conditions: MDA-MB-468, 48 h; outline: as §1

NC(=O)c1cc(I)ccc1NC(=O)/C=C/c1ccccc1Cl
inhibition of growth at 10 µM [1]: 74.1%
IC50 [2]: 1200 nM
GI50 [3]: 484 nM
GI50 [4]: 165 nM
GI50 [5]: 370 nM
GI50 [6]: 1420 nM
GI50 [7]: 772 nM
GI50 [8]: 1870 nM
GI50 [9]: 1000 nM
GI50 [10]: 2300 nM
GI50 [11]: 13200 nM
GI50 [12]: 1140 nM
GI50 [13]: 1390 nM
GI50 [14]: 479 nM
GI50 [15]: 459 nM
GI50 [16]: 797 nM
GI50 [17]: 984 nM
GI50 [18]: 509 nM
GI50 [19]: 987 nM
GI50 [20]: 376 nM
GI50 [21]: 533 nM
GI50 [22]: 605 nM
GI50 [23]: 778 nM
GI50 [24]: 415 nM
GI50 [25]: 444 nM
GI50 [26]: 1410 nM
GI50 [27]: 1220 nM
GI50 [28]: 663 nM
GI50 [29]: 4210 nM
GI50 [30]: 698 nM
GI50 [31]: 234 nM
GI50 [32]: 678 nM
GI50 [33]: 367 nM
GI50 [34]: 38700 nM
GI50 [35]: 388 nM
GI50 [36]: 352 nM
GI50 [37]: 294 nM
GI50 [38]: 2370 nM
GI50 [39]: 4020 nM
GI50 [40]: 719 nM
GI50 [41]: 539 nM
GI50 [42]: 937 nM
GI50 [43]: 880 nM
GI50 [44]: 9860 nM
GI50 [45]: 637 nM
GI50 [46]: 425 nM
GI50 [47]: 1550 nM
GI50 [48]: 26700 nM
GI50 [49]: 1630 nM
GI50 [50]: 832 nM
GI50 [51]: 1280 nM
GI50 [52]: 401 nM
GI50 [53]: 1410 nM
GI50 [54]: 362 nM
GI50 [55]: 816 nM
GI50 [56]: 19900 nM
GI50 [57]: 377 nM

Source: ChEMBL document CHEMBL1795311, “Synthesis, antiproliferative activity, and mechanism of action of a series of 2-{[(2E)-3-phenylprop-2-enoyl]amino}benzamides” (Eur J Med Chem, 2011)
